Results reported in ChEMBL document CHEMBL2177069, “Novel peptidomimetic compounds containing redox active chalcogens and quinones as potential anticancer agents” (Eur J Med Chem, 2012).
Calls of active or inactive are those of the source. No cut-off for these calls is given here.

What was measured:
Saccharomyces cerevisiae [1] = assay: Growth inhibition of UFD2-deficient Saccharomyces cerevisiae YDL190C mutant at 20 ug/disc after 24 to 48 hrs by agar diffusion assay; assay type: functional; settings: read-out: DIZ
Procedure, shortened: (§1)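 S. cerevisiae deletion mutants or wild type grown on YPD, seeded into liquid agar medium at an optical density of 0.1. 6 mm paper discs soaked with methanolic compound solution were placed on the plates and incubated at 30 °C. Growth was checked after 1 and 2 days, and the inhibition zone diameter was recorded in mm.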

Saccharomyces cerevisiae [2] = assay: Growth inhibition of GSH2-deficient Saccharomyces cerevisiae YOL049W mutant at 20 ug/disc after 24 to 48 hrs by agar diffusion assay; assay type: functional; settings: read-out: DIZ; procedure, shortened: as §1
Saccharomyces cerevisiae [3] = assay: Growth inhibition of POS5-deficient Saccharomyces cerevisiae YPL188W mutant at 20 ug/disc after 24 to 48 hrs by agar diffusion assay; assay type: functional; settings: read-out: DIZ; procedure, shortened: as §1
Saccharomyces cerevisiae [4] = assay: Growth inhibition of PST2-deficient Saccharomyces cerevisiae YDR032C mutant at 20 ug/disc 24 to 48 hrs by agar diffusion assay; assay type: functional; settings: read-out: DIZ; procedure, shortened: as §1
Saccharomyces cerevisiae [5] = assay: Growth inhibition of SOD2-deficient Saccharomyces cerevisiae YHR008C mutant at 20 ug/disc 24 to 48 hrs by agar diffusion assay; assay type: functional; settings: read-out: DIZ; procedure, shortened: as §1
PtK2 [6] = assay: Induction of oxidative stress in potoroo PtK2 cells assessed as change in microtubular network after 24 hrs by immunofluorescence microscopic analysis; assay type: functional, cell-based; settings: Potorous tridactylus
Procedure, shortened: (§2)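 PtK2 cells were grown on coverslips and treated once semi-confluent, for 24 h. Cells were fixed with 3.7% paraformaldehyde followed by 0.1% Triton X-100, or with cold methanol/acetone 50:50. Primary and secondary antibodies were applied for 45 min each: anti-GRP94 for ER, anti-α-tubulin. Actin was stained with phalloidin and nuclei with DAPI. Imaging was by fluorescence microscopy with a CCD camera.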

PtK2 [7] = assay: Induction of oxidative stress in potoroo PtK2 cells assessed as reduction in actin stress fibres after 24 hrs by immunofluorescence microscopic analysis; assay type: functional, cell-based; settings: Potorous tridactylus; procedure, shortened: as §2
PtK2 [8] = assay: Induction of oxidative stress in potoroo PtK2 cells assessed as reduction in cell adhesion after 24 hrs by immunofluorescence microscopic analysis; assay type: functional, cell-based; settings: Potorous tridactylus; procedure, shortened: as §2
PtK2 [9] = assay: Induction of oxidative stress in potoroo PtK2 cells assessed as hole in the endoplasmic reticulum after 24 hrs by immunofluorescence microscopic analysis; assay type: functional, cell-based; settings: Potorous tridactylus; procedure, shortened: as §2
[10] = Cytotoxicity against human PHF cells after 24 hrs by MTT assay; assay type: cell-based
Procedure, shortened: (§3)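 MTT assay. Cells were seeded at 50,000 cells/mL in medium with 10% fetal calf serum and grown for two days at 37 °C, 10% CO2. Serial dilutions of compound were then added for 24 h. MTT was added (final 0.5 mg/mL) for 2 h, and the formazan was pelleted, washed, dissolved in isopropanol with 0.4% HCl and read at 590 nm. IC50 is the concentration giving 50% of untreated-control absorbance, taken from dose-response curves; mean of two parallel experiments.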

A-431 = assay: Cytotoxicity against human A431 cells after 24 hrs by MTT assay; assay type: functional, cell-based; settings: A-431, 24 h; procedure, shortened: as §3
MCF7 = assay: Cytotoxicity against human MCF7 cells; assay type: functional
PC-3 = assay: Cytotoxicity against human PC3 cells; assay type: functional
TK-10 = assay: Cytotoxicity against human TK10 cells; assay type: functional
RXF 393 = assay: Cytotoxicity against human RXF393 cells; assay type: functional
CAKI-1 = assay: Cytotoxicity against human Caki1 cells; assay type: functional
ACHN = assay: Cytotoxicity against human ACHN cells; assay type: functional
NCI/ADR-RES = assay: Cytotoxicity against human NCI/ADR-RES cells; assay type: functional
IGROV-1 = assay: Cytotoxicity against human IGROV1 cells; assay type: functional
OVCAR-3 = assay: Cytotoxicity against human OVCAR3 cells; assay type: functional
UACC-62 = assay: Cytotoxicity against human UACC62 cells; assay type: functional
UACC-257 = assay: Cytotoxicity against human UACC257 cells; assay type: functional
Malme-3M = assay: Cytotoxicity against human MALME-3M cells; assay type: functional
LOX IMVI = assay: Cytotoxicity against human LOXIMVI cells; assay type: functional
SF-539 = assay: Cytotoxicity against human SF539 cells; assay type: functional
SF-268 = assay: Cytotoxicity against human SF268 cells; assay type: functional
SW-620 = assay: Cytotoxicity against human SW620 cells; assay type: functional
HT-29 = assay: Cytotoxicity against human HT-29 cells; assay type: functional
KM12 = assay: Cytotoxicity against human KM12 cells; assay type: functional
HCT-116 = assay: Cytotoxicity against human HCT116 cells; assay type: functional
COLO 205 = assay: Cytotoxicity against human COLO205 cells; assay type: functional
NCI-H522 = assay: Cytotoxicity against human NCI-H522 cells; assay type: functional
HOP-92 = assay: Cytotoxicity against human HOP92 cells; assay type: functional
NCI-H226 = assay: Cytotoxicity against human NCI-H226 cells; assay type: functional
NCI-H23 = assay: Cytotoxicity against human NCI-H23 cells; assay type: functional
RPMI-8226 = assay: Cytotoxicity against human RPMI8226 cells; assay type: functional
HL-60 = assay: Cytotoxicity against human HL60 cells; assay type: functional
K562 = assay: Cytotoxicity against human K562 cells; assay type: functional
CCRF-CEM = assay: Cytotoxicity against human CCRF-CEM cells; assay type: functional
[11] = read-out: pLC50 (the source's name) (converted)

## CC1=C([Se]CC(OC(=O)[C@@H](CO)NC(=O)OC(C)(C)C)C(=O)NC(C)(C)C)C(=O)c2ccccc2C1=O (stereo partly drawn)
Saccharomyces cerevisiae [1]
  zone of inhibition at 20 µg/disc: 13 mm
Saccharomyces cerevisiae [2]
  zone of inhibition at 20 µg/disc: 18 mm
Saccharomyces cerevisiae [3]
  zone of inhibition at 20 µg/disc: 11 mm
Saccharomyces cerevisiae [4]
  zone of inhibition at 20 µg/disc: 11 mm
Saccharomyces cerevisiae [5]
  zone of inhibition at 20 µg/disc: 19 mm
PtK2 [6]
  Activity: inactive
PtK2 [7]
  Activity: Active
PtK2 [8]
  Activity: Active
PtK2 [9]
  Activity: Active
[10]
  IC50: 7 µM
A-431
  IC50: 2 µM
MCF7
  GI50: 1.74 µM
  LC50: 8.91 µM
MCF7; read-out: pTGI (converted)
  TGI: 3.98 µM
PC-3
  GI50: 1.35 µM
  LC50: 6.03 µM
PC-3; read-out: pTGI (converted)
  TGI: 2.82 µM
TK-10
  GI50: 2 µM
  LC50: 6.03 µM
TK-10; read-out: pTGI (converted)
  TGI: 3.47 µM
RXF 393
  GI50: 1.86 µM
  LC50: 5.75 µM
RXF 393; read-out: pTGI (converted)
  TGI: 3.31 µM
CAKI-1
  GI50: 1.74 µM
  LC50: 6.61 µM
CAKI-1; read-out: pTGI (converted)
  TGI: 3.39 µM
ACHN
  GI50: 1.58 µM
  LC50: 5.75 µM
ACHN; read-out: pTGI (converted)
  TGI: 3.02 µM
NCI/ADR-RES
  GI50: 1.62 µM
NCI/ADR-RES; read-out: pTGI (converted)
  TGI: 3.09 µM
IGROV-1
  GI50: 1.66 µM
  LC50 (concentration killing 50% of cells): 6.46 µM
IGROV-1; read-out: pTGI (converted)
  TGI: 3.24 µM
OVCAR-3
  GI50: 1.78 µM
  LC50: 5.62 µM
OVCAR-3; read-out: pTGI (converted)
  TGI: 3.16 µM
UACC-62
  GI50: 1.66 µM
  LC50: 5.62 µM
UACC-62; read-out: pTGI (converted)
  TGI: 3.02 µM
UACC-257
  GI50: 1.74 µM
  LC50: 6.03 µM
UACC-257; read-out: pTGI (converted)
  TGI: 3.24 µM
Malme-3M
  GI50: 2.04 µM
  LC50: 6.92 µM
Malme-3M; read-out: pTGI (converted)
  TGI: 3.8 µM
LOX IMVI
  GI50: 1.58 µM
  LC50: 5.75 µM
LOX IMVI; read-out: pTGI (converted)
  TGI: 3.02 µM
SF-539
  GI50: 1.58 µM
  LC50: 5.89 µM
SF-539; read-out: pTGI (converted)
  TGI: 3.09 µM
SF-268
  GI50: 1.91 µM
  LC50: 5.89 µM
SF-268; read-out: pTGI (converted)
  TGI: 3.31 µM
SW-620
  GI50: 1.78 µM
  LC50: 6.31 µM
SW-620; read-out: pTGI (converted)
  TGI: 3.31 µM
HT-29
  GI50: 2.29 µM
  LC50: 9.77 µM
HT-29; read-out: pTGI (converted)
  TGI: 4.79 µM
KM12
  GI50: 1.51 µM
  LC50: 5.5 µM
KM12; read-out: pTGI (converted)
  TGI: 2.88 µM
HCT-116
  GI50: 1.45 µM
  LC50: 5.37 µM
HCT-116; read-out: pTGI (converted)
  TGI: 2.82 µM
COLO 205
  GI50: 1.82 µM
COLO 205; [11]
  CC50: 6.03 µM
COLO 205; read-out: pTGI (converted)
  TGI: 3.31 µM
NCI-H522
  GI50: 1.58 µM
  LC50: 6.17 µM
NCI-H522; read-out: pTGI (converted)
  TGI: 3.16 µM
HOP-92
  GI50: 1.86 µM
  LC50 (50% lethal concentration): 6.31 µM
HOP-92; read-out: pTGI (converted)
  TGI: 3.39 µM
NCI-H226
  GI50: 1.95 µM
NCI-H226; [11]
  CC50: 9.12 µM
NCI-H226; read-out: pTGI (converted)
  TGI: 4.17 µM
NCI-H23
  GI50: 1.48 µM
  LC50: 6.92 µM
NCI-H23; read-out: pTGI (converted)
  TGI: 3.24 µM
RPMI-8226
  GI50: 2.75 µM
  LC50: > 100 µM
RPMI-8226; read-out: pTGI (converted)
  TGI: 8.91 µM
HL-60
  GI50: 0.871 µM
  LC50: > 100 µM
HL-60; read-out: pTGI (converted)
  TGI: 3.8 µM
K562
  GI50: 1.35 µM
  LC50: > 100 µM
CCRF-CEM
  GI50: 0.525 µM
  LC50: > 100 µM
CCRF-CEM; read-out: pTGI
  TGI: > 100 µM
